From PubChem BioAssay
Kir21 block: inhibitors of mouse Kir2.1 inward-rectifier potassium channel; Inward rectifier potassium channel 2 (Mus musculus), P35561; HEK293-Kir2.1, FluxOR thallium flux fluorescence; hits give low values; B-score at 10 µM; 310,000 compounds, 0.85% hits; AID 1672, 2009;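 active = fluorescence ratio B-score at or below minus 3 SD of library scores, with starting-brightness B-score within 2 SD, cut at about -4.2 in these data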;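 note: channel flux triggered by added potassium and thallium sulfate stimulus; B-score of peak minus minimum fluorescence over baseline after thallium stimulus; more negative B-score means stronger Kir2.1 block with less thallium influx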
hERG protect: hERG rescue from dofetilide block, primary screen, cell-based, CHO-hERG, FluxOR thallium flux, dofetilide IC70 | Voltage-gated inwardly rectifying potassium channel KCNH2 (Homo sapiens), Q12809 | dofetilide IC70 present | activation (rescue from dofetilide block), less the hit threshold, % at 10 µM | 310,000 compounds, 0.51% hits | AID 1511, 2009;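 active = activation above the mean of controls blocked by dofetilide plus 5 SD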;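 note: thallium influx through hERG after potassium depolarization seen as dye fluorescence rise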
KCNQ1 block: inhibitors of human KCNQ1 channel, primary screen, cell-based, thallium flux, high-throughput. 310,000 compounds, 1.3% hits. CHO-K1 KCNQ1, FluxOR thallium flux fluorescence; hits give high values. B-score at 10 µM. Potassium voltage-gated channel subfamily KQT member 1 (Homo sapiens), P51787;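 active = compounds whose thallium flux B-score, printed positive for inhibition, exceeds three library SD while starting fluorescence stays within three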;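 note: channel opened by potassium depolarization with thallium stimulus after 20 min compound exposure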
Target sequence (P51787 whole entry, looked up): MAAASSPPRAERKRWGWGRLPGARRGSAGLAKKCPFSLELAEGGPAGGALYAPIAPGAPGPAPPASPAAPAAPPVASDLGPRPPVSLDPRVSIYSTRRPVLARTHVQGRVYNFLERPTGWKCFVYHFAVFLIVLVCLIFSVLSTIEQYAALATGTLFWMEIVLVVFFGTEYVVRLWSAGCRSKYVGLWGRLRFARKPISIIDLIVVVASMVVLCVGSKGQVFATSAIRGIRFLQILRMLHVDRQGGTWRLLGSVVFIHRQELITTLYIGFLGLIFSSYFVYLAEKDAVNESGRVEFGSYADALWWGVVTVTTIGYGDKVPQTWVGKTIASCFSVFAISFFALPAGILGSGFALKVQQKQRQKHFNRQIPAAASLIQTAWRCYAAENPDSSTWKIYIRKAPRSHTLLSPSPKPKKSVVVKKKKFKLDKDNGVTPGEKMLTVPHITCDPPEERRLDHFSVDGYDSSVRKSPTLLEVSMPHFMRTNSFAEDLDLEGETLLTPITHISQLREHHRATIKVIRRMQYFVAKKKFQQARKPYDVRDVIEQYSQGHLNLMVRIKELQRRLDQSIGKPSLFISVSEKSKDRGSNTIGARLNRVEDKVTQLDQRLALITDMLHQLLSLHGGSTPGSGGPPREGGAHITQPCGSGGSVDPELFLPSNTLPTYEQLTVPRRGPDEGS
KCNK9 inh: KCNK9 potassium channel inhibitors, primary screen, HEK293 cells, thallium flux. Potassium channel subfamily K member 9 (Homo sapiens), Q9NPC2. FluxOR thallium flux fluorescence; hits give low values. B-score at 10 µM. 310,000 compounds, 1.2% hits. AID 488922, 2010;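 active = ratio B-score over 3 SD below the library mean, with starting fluorescence within 5 SD of its mean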;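 note: negative B-score means less thallium flux so channel inhibition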
KCNK3 block: human KCNK3 channel inhibitors, primary screen, CHO cells, FluxOR thallium flux, B-score | FluxOR fluorescence; hits give low values | 340,000 compounds, 0.84% hits | B-score at 10 µM | Potassium channel subfamily K member 3 (Homo sapiens), O14649;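 active = B-score under library mean minus 4 SD, starting fluorescence ratio at most library mean plus 5 SD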;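 note: more negative B-score means stronger inhibition of thallium flux through KCNK3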
KCNQ1 act: potentiators or activators of KCNQ1 channel, primary screen, cell-based, thallium flux, high-throughput. Potassium voltage-gated channel subfamily KQT member 1 (Homo sapiens), P51787. CHO-K1 KCNQ1, thallium flux FluxOR fluorescence; hits give high values. B-score at 10 µM. 310,000 compounds, 0.35% hits;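 active = fluorescence ratio B-score, a plate-corrected score, at least three library SD, with initial intensity B-score within 5 SD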
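System: CHO-K1 cells stably expressing KCNQ1 / Medium: assay buffer for compound exposure, DMSO matched across wells / Reagent: thallium- and potassium-containing depolarizing buffer / Compound: one concentration, matched DMSO / Incubation: 20 min compound pretreatment at room temperature / Measured by: kinetic FluxOR fluorescence, 10 s baseline plus 110 s post-stimulus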
KCNK9 block conf: KCNK9 potassium channel inhibitors, confirmation, HEK293 cells, thallium flux, duplicate; AID 492992, 2010; 4,900 compounds, 43% hits; FluxOR thallium flux fluorescence; shares compounds with KCNK9 inh; inhibition, % at 10 µM;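 active = thallium signal inhibited by more than 5 SD of the compound-free buffer control wells, on both duplicate plates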;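 note: 0% = assay buffer control wells without compound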
Kir2-1 spec: mouse Kir2.1 channel inhibition, confirmation, selectivity assay for KCNK9 modulator project, cell-based, HEK293, thallium flux; inhibition, % at 10 µM; AID 492993, 2010; Kir2.1 cells, FluxOR thallium flux fluorescence; shares compounds with KCNK9 inh; 4,900 compounds, 4% hits;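 active = thallium signal drop more than 5 SD beyond the mean of the no-compound control wells, seen in both duplicate plates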;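 note: signal is fluorescence rise after thallium addition divided by baseline fluorescence; plate controls were assay buffer only for no effect and full block by chlorpromazine control for full effect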
HEK293 Tl ctr: thallium flux in non-induced HEK293 cells, confirmation, counter-screen for KCNK9 inhibitor project, cell-based, second counter screen, non-induced KCNK9-HEK293. inhibition, % at 10 µM. AID 492997, 2010. 4,900 compounds, 40% hits. FluxOR thallium flux. shares compounds with KCNK9 inh;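 active = thallium signal drop beyond 5 SD of the untreated control mean, on both duplicate plates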;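 note: plate controls were buffer only IC0 wells for no effect and SID17386958 at its maximal inhibitory level for full effect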
Active calls of the source: *; i = inactive; · = not tested or not shown; ! = repeats disagree. This is a sample that favours compounds with a hit; in the whole collection about 3.7% have one here.

SMILES	Kir21 block	hERG protect	KCNQ1 block	KCNK9 inh	KCNK3 block	KCNQ1 act	KCNK9 block conf	Kir2-1 spec	HEK293 Tl ctr
CCOc1ccc(CCNC(=O)COC(=O)COc2ccc(Br)cc2)cc1OCC	-0.1	-6	i	i	i	i	·	·	·
O=C(NCc1cccc(Cl)c1)c1ccc(CS(=O)Cc2ccccc2Cl)o1 (stereo not drawn)	-0.34	-4	i	i	i	i	·	·	·
CC(C)C(OC(=O)C1=Cc2ccccc2OC1)C(=O)NCC1CCCO1 (stereo not drawn)	·	·	·	·	i	·	·	·	·
O=C(N/N=C/C=C/c1ccccc1)NC1CCCCC1	0.13	-13	i	i	i	i	·	·	·
CCn1cnc2c1c(=O)n(Cc1csc(-c3ccccc3)n1)c(=O)n2Cc1ccccc1	-0.36	-11	i	i	i	i	i	i	i
Cc1nn(C)c(C(=O)Nc2c(C)nn(Cc3c(F)c(F)c(F)c(F)c3F)c2C)c1Br	-0.26	-10	i	i	i	i	·	·	·
CSc1ccccc1OCc1cc(C(=O)NCCn2ccnc2C)no1	0.16	-12	i	i	i	i	·	·	·
Cn1ccsc1=NC(=O)c1ccc(OC(F)(F)F)cc1	-0.14	-8	i	i	i	i	·	·	·
COC(=O)c1ccccc1N/C=C/C(=O)c1ccc(Br)cc1	-1.8	-4	i	-12*	i	i	43%*	i	38%*
CN1C(=O)c2ccc(C(=O)NCc3ccco3)cc2C1=O	-0.01	-7	i	i	i	i	·	·	·
O=C(Cn1c(=O)c2c(ncn2C2CCCC2)n(Cc2ccccc2)c1=O)N1CCc2ccccc21	0.13	-10	i	i	i	i	i	i	i
Cc1ccc(NS(=O)(=O)c2cccc(C(=O)NCCc3c[nH]c4ccccc34)c2)c(C)c1	1.1	-17	i	i	i	i	i	i	27%*
COC(=O)c1c(NC(=S)NNC(=O)c2ccc(Cl)s2)sc(C(=O)N(C)C)c1C	-0.07	-10	i	i	i	i	·	·	·
COc1ccccc1Nc1nnc(SCC2CCCCO2)s1 (stereo not drawn)	-1.2	-12	i	i	i	i	·	·	·
CCOC(=O)c1cc(CC)sc1NC(=O)CCC(=O)O	0	-2	i	i	i	i	·	·	·
CCOc1ccccc1C(=O)Nc1cc(Cl)ccc1O	2	-12	i	-12*	i	i	52%*	i	36%*
Cn1c(CCCOc2ccc(Cl)cc2Cl)nnc1SCC(=O)Nc1ccc(F)c(Cl)c1	1.5	-9	i	i	i	i	i	i	i
CCOC(=O)/C(=N\Nc1ccc(Br)cc1)N1CC(C)OC(C)C1 (stereo not drawn)	1.9	-11	i	-18*	i	i	75%*	i	44%*
COc1cc2nc(Nc3ccc(C)c(Cl)c3)nc(N)c2cc1OC	-0.1	-5	i	-16*	i	i	i	i	i
COc1ccccc1C/C(N)=N/OC(=O)COc1cccc(C)c1C	0.27	-2	i	i	i	i	i	i	i
Brc1cccc2sc(N3CCN(c4ccccc4)CC3)nc12	0.32	-12	i	-14*	i	i	47%*	i	30%*
COc1cccc(CN2CCN(C(=O)c3cccc4ccccc34)CC2)c1	-0.4	-7	i	i	i	i	·	·	·
COCCN(C(=O)CCc1nnc(Cc2c[nH]c3ccccc23)o1)C(C)C	0.2	-7	i	i	i	i	·	·	·
CCOC(=O)c1c(-c2ccccc2)oc2ccc(OC)cc12	-0.55	-2	i	i	i	i	·	·	·
O=C(C1COc2ccccc2O1)N1CCN(Cc2ccc3c(c2)OCO3)CC1 (stereo not drawn)	-0.45	-5	i	i	i	i	·	·	·
SMILES	Kir21 block	hERG protect	KCNQ1 block	KCNK9 inh	KCNK3 block	KCNQ1 act	KCNK9 block conf	Kir2-1 spec	HEK293 Tl ctr
COc1cc(CNn2c(C)n[nH]c2=S)cc(Cl)c1OCc1ccc(F)cc1	0.4	-7	i	i	i	i	·	·	·
O=C(CSc1nnc(C2CC2)n1-c1ccccc1)N1CCNC1=O	·	·	·	·	i	·	·	·	·
CC(=O)c1cc(CC=C(C)C)c(O)cc1O	1.2	-10	i	-8.6*	i	i	27%*	i	i
C[C@@H]1CCC(=O)N(CC[C@H](Oc2ccccc2)c2ccccc2)CC1	-2.9	-10	i	-15*	i	i	74%*	i	36%*
Cc1cc(C)cc(SCc2noc(C(=O)NCC3CC3)c2C(=O)NCC2CC2)c1	-0.88	-6	i	i	·	i	i	i	i
Cc1ccc(S(=O)(=O)NCC(=O)OCC(=O)N2C(C)CCCC2C)cc1 (stereo not drawn)	·	·	·	·	i	·	·	·	·
CC(OC(=O)c1ccc(Cl)nc1)C(=O)NCc1ccc2c(c1)OCO2 (stereo not drawn)	1.6	-6	i	i	i	i	·	·	·
CCOC(=O)C1CCCN(CC(O)COCc2ccccc2OC)C1 (stereo not drawn)	-2	-4	i	i	i	i	i	i	i
Cc1c(Br)cccc1NC(=O)c1sccc1-n1cccc1	0.05	3	i	i	i	i	·	·	·
CCOc1ccc(OCC)c(Nc2cc(C)nc3ncnn23)c1	-0.04	-5	i	i	i	i	i	i	24%*
